Consider three compounds from ChEMBL document CHEMBL5154715, “Phenolic Lipids Derived from Cashew Nut Shell Liquid to Treat Metabolic Diseases” (J Med Chem, 2022).

Calls of active or inactive are those of the source. The rule behind the calls is not given here.

In general, CL/F refers to clearance divided by bioavailability, as obtained after extravascular dosing. As a reminder, the AUC(0-inf) is total exposure, with the tail of the curve extrapolated. A higher AUC(0-inf) goes with more exposure. What is called Cmax is the highest concentration seen after dosing. As usually defined, the bioavailability is dose-corrected exposure relative to a reference, in per cent. Low readings indicate poor availability, high ones good availability. By Tmax is commonly meant the time from dosing to the highest level.

Data set [1] deals with Danio rerio. Kind of data set: In vivo agonist activity at human GFP-tagged PPARalpha in transgenic zebrafish assessed as increase in GFP expression in brain at 1.5 uM measured after 14 hrs by microscopy.
The test system of data set [2] is Danio rerio. The experiment in a line: In vivo agonist activity at human GFP-tagged PPARalpha in transgenic zebrafish assessed as increase in GFP expression in muscle at 1.5 uM measured after 14 hrs by microscopy.
The subject of data set [3] is Danio rerio. Kind of data set: In vivo agonist activity at human GFP-tagged PPARalpha in transgenic zebrafish assessed as increase in GFP expression in yolk sac at 1.5 uM measured after 14 hrs by microscopy.
Data set [4] concerns Danio rerio. Kind of data set: In vivo agonist activity at human GFP-tagged PPARalpha in transgenic zebrafish assessed as increase in GFP expression in brain at 0.7 uM measured after 14 hrs by microscopy.
In data set [5] the target is T1, Peroxisome proliferator-activated receptor gamma (Mus musculus) (UniProt P37238).
T1 sequence (whole entry): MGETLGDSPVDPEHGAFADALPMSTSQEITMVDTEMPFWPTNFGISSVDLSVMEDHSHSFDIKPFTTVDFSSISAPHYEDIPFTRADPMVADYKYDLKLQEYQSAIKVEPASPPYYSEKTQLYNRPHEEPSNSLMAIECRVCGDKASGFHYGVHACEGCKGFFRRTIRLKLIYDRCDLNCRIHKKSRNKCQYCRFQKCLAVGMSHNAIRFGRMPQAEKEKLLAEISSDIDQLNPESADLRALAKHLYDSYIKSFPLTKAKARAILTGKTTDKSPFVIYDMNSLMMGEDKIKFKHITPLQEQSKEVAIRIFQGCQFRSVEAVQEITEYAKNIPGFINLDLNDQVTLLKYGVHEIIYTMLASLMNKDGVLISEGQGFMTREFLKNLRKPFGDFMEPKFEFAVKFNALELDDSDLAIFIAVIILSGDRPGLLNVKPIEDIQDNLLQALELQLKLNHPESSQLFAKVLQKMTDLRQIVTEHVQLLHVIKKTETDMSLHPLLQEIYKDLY
The experiment in a line: Agonist activity at human PPARgamma in mouse 3T3-L1 cells assessed as induction of Glut4 mRNA expression at 25 uM incubated for 11 days by quantitative real-time PCR analysis. To be noted: filed as agonist, time 11.0 day. A general note: Quantitative PCR measures a nucleic acid by following its amplification.

The test system of data set [6] is Danio rerio. Kind of data set: In vivo agonist activity at human GFP-tagged PPARalpha in transgenic zebrafish assessed as increase in GFP expression in brain at 0.5 uM measured after 14 hrs by microscopy.
The nature of data set [7]: Elimination rate constant in C57BL/6 mouse at 40 mg/kg, ip measured upto 24 hrs by LC-MS/MS analysis. In kind it is ADME, organism-based. To be noted: in vivo. In outline: (§1)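 Single IP dose in 5% DMSO/5% Tween-80/90% saline to WT male C57Bl/6 mice, 7–10 months old; n = 4 per time point. Saphenous sampling at 0.08–0.5 h, then terminal trunk blood at 1–6 h. Plasma extracted with methanol plus internal standard and analyzed by LC-MS/MS; mean ± SEM.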

Data set [8] is described as follows: Apparent oral clearance in C57BL/6 mouse at 100 mg/kg, po measured upto 24 hrs by LC-MS/MS analysis. In kind it is ADME, organism-based. To be noted: in vivo. The essentials:
(§2)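 Single oral dose given in peanut butter pellets to WT male C57Bl/6 mice acclimated 7 days to drug-free pellets; n = 4 per time point. Saphenous blood at 0.25–2 h, terminal collection at 4–38 h. Plasma extracted with methanol containing internal standard, LC-MS/MS with negative-ion ESI MRM. Parameters reported as mean ± SEM; Frel is oral vs IP.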

Data set [9] is described as follows: AUC (0 to infinity) in C57BL/6 mouse at 40 mg/kg, ip measured upto 24 hrs by LC-MS/MS analysis. To be noted: in vivo. More on the design: time < 24 hrs, dose 40 mg/kg, route ip. In kind it is ADME, organism-based. In outline: as §1
The subject of data set [10] is Danio rerio. The experiment in a line: In vivo agonist activity at human GFP-tagged PPARalpha in transgenic zebrafish assessed as increase in GFP expression in yolk sac at 0.5 uM measured after 14 hrs by microscopy.
A short description of data set [11]: Terminal half life in C57BL/6 mouse at 100 mg/kg, po measured upto 24 hrs by LC-MS/MS analysis. In kind it is ADME, organism-based. To be noted: in vivo, read-out: beta t1/2 (converted). In outline:
as §2

Data set [12] is described as follows: Cmax in C57BL/6 mouse at 40 mg/kg, ip measured upto 24 hrs by LC-MS/MS analysis. To be noted: in vivo. Further details: dose 40 mg/kg, time < 24 hrs, route ip. In kind it is ADME, organism-based. In outline:
as §1

A short description of data set [13]: Relative bioavailability in C57BL/6 mouse at 100 mg/kg […] by LC-MS/MS analysis. In kind it is ADME, organism-based. To be noted: in vivo.
Data set [14] has as its target T1, Peroxisome proliferator-activated receptor gamma (Mus musculus). Kind of data set: Agonist activity at human PPARgamma in mouse 3T3-L1 cells assessed as induction of Adipoq-mRNA expression at 25 uM incubated for 11 days by quantitative real-time PCR analysis. To be noted: filed as agonist, time 11.0 day.
Data set [15] in a line: AUC (0 to infinity) in C57BL/6 mouse at 100 mg/kg, po […] by LC-MS/MS analysis. The data set is classed as ADME, organism-based. More on the design: dose 100 mg/kg, route po. To be noted: in vivo.
The nature of data set [16]: Cmax in C57BL/6 mouse at 100 mg/kg, po measured upto 24 hrs by LC-MS/MS analysis. In kind it is ADME, organism-based. To be noted: in vivo. More on the design: time < 24 hrs, dose 100 mg/kg, route po. The essentials: as §2
Data set [17] can be described thus: Apparent oral clearance in C57BL/6 mouse at 40 mg/kg, ip […] by LC-MS/MS analysis. In kind it is ADME, organism-based. To be noted: in vivo.
For data set [18], the system named is Danio rerio. Kind of data set: In vivo agonist activity at human GFP-tagged PPARalpha in transgenic zebrafish assessed as increase in GFP expression in heart at 0.5 uM measured after 14 hrs by microscopy.
The nature of data set [19]: Elimination rate constant in C57BL/6 mouse at 100 mg/kg, po […] by LC-MS/MS analysis. In kind it is ADME, organism-based. To be noted: in vivo.
Data set [20] has as its system Danio rerio. Kind of data set: In vivo agonist activity at human GFP-tagged PPARalpha in transgenic zebrafish assessed as increase in GFP expression in muscle at 0.5 uM measured after 14 hrs by microscopy.
Data set [21] can be described thus: Tmax in C57BL/6 mouse at 40 mg/kg, ip […] by LC-MS/MS analysis. The data set is classed as ADME, organism-based. To be noted: in vivo.
Data set [22] in a line: Terminal half life in C57BL/6 mouse at 40 mg/kg, ip […] by LC-MS/MS analysis. In kind it is ADME, organism-based. To be noted: in vivo, read-out: beta t1/2 (converted).

Consider `CCCCCCCCCCCCCCCc1cccc(OC(C)=O)c1C(=O)O`, for which the result with Danio rerio [1], in the data set on Danio rerio [2] and with Danio rerio [3] was Active.
In the case of `CCCCCC/C=C\CCCCCCCc1cccc(OC(C)(C)C(=O)O)c1`, the outcome in the data set on Danio rerio [4] was Active.
`CCCCCCCCCCCCCCCc1cccc(OC(C)(C)C(=O)O)c1`: the result (in data set [5]; in the data set with Danio rerio [6]; in the data set on Danio rerio [10]; in data set [14]; in the data set with Danio rerio [18]; in the data set with Danio rerio [20]) was Active. The compound also gave a k el at 24 h in data set [7] of 4.83e-05 s⁻¹. For the same compound, the results for the apparent clearance CL/F in data set [8] and in [17] were 2.3 mL/min/kg and 0.89 mL/min/kg, respectively. Further, the AUC(0-inf) in data set [9] is 748 µg·h/mL; in data set [15], 717 µg·h/mL. The half-life in data set [11] is 138 min; in [22], 240 min. Moreover, the Cmax in [12] came to 102 µg/mL; in data set [16] it was 76 µg/mL. In [13], this compound showed a bioavailability of 38%. This compound gave a k el in data set [19] of 8.28e-05 s⁻¹. In addition, the Tmax in data set [21] was 30 min.
